Measured values taken from PubChem BioAssay.
Inconclusive results are not listed.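 The calls were made as follows, unless noted: active = cell viability at or below a set limit in both duplicate runs, the limit being the all-compound median minus 4 SD (cut at about 23% in these data, passing the limit was not always enough); inconclusive = no clear call, values can overlap the other calls; inactive = the rest.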

Tests used:
[1] = OD615 S. cerevisiae growth inhibition, permissive medium, pilot counter-assay, permissive growth control for S. cerevisiae lifespan shortening project (AID 705;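 active = growth inhibition above 25% in both replicates, a cutoff set 3 SD above the mean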); conditions: OD615, 24 h, at 10 µM, hits give high values
Outline: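 System – S. cerevisiae with engineered DeaD lifespan system · Buffer or medium – SC raffinose/galactose permissive medium · Schedule – cells pre-grown 4 h, then 24 h compound exposure, 30 °C humidified · Technique – culture turbidity as optical density at 615 nm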

[2] = Restrictive medium S. cerevisiae growth inhibition, OD615, pilot screen of yeast lifespan reduction project, restrictive growth control (AID 706;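 active = growth inhibition above a set limit, 3 SD over mean compound inhibition, in both replicates, cut at about 43% in these data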;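 also: modified DeaD lifespan yeast strain shifted to restrictive glucose medium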); conditions: OD615, 48 h, at 10 µM, hits give high values
Outline: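 Material: engineered S. cerevisiae DeaD strain / Medium: glucose-based CSMM-D restrictive medium / Compound: single dose of 10 µM compound final, 0.25% DMSO / Timing: 4 h pre-incubation, 48 h exposure at 30 °C / Technique: OD615 absorbance reading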

[3] = viability gain of MRP-1-high H69AR cells under doxorubicin, pilot screen, MRP-1 activator project, CellTiter-Glo, duplicate (AID 807;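 active = viability increase at or above a cutoff of the median across tested compounds plus 3 SD, cut at about 8.5% in these data, passing the limit was not always enough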;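 also: compound pretreatment 18-22 h then 72 h combined with doxorubicin; 0% = doxorubicin alone and 100% = vehicle without doxorubicin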); conditions: H69AR viability with doxorubicin, CellTiter-Glo luminescence; at 10 µM; hits give high values
[4] = growth suppression of beta-catenin knockout HCT116, pilot screen, human colon tumor cells (AID 823); conditions: CellTiter-Glo, 60 h, at 10 µM, hits give low values;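 also: 0% = wells killed by 20 µM Hyamine and 100% = untreated DMSO cell wells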
[5] = growth suppression of PTEN-deleted HCT116, pilot screen, cell-based, HCT116 clonal line, CellTiter-Glo (AID 824;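 active = viability at or below 27.92% in each of two runs, the all-compound median minus 4 SD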;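 also: 0% = 20 µM Hyamine control and 100% = vehicle cell control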); conditions: 60 h, at 10 µM, hits give low values
[6] = inhibitors of the yeast RAM network, pilot screen, dse1pr::URA3 reporter, 5-FOA selection (AID 869;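 active = inhibition over a set limit, the all-compound mean plus 3 SD, in both replicate runs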;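 also: 0% = DMSO wells with no growth and 100% = 10 µM 1-NA-PP1 with full growth; RAM network block rescues cells from 5-FOA so hits raise OD615 growth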); conditions: S. cerevisiae dse1pr::URA3 5-FOA growth, OD615, 2 d; at 10 µM; hits give high values; strain carries analog-sensitive mutant Cbk1 kinase
[7] = RAM signaling pathway blockade in yeast – S. cerevisiae, Pdr1DBD-CYC8 efflux-inhibited sensitized strain, primary screen (AID 1298;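 active = RAM network inhibition above 8.4% in each of two replicates, 3 SD over the compound average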;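 also: 0% = DMSO untreated cells without growth and 100% = 10 µM 1-NA-PP1 full growth; higher means more yeast growth rescued from 5-FOA killing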); conditions: S. cerevisiae cbk1-as DSE1-URA3 strain, 5-FOA growth OD615, 2 d; at 50 µM; hits give high values

COc1cccc(NC2=CC(=O)CC(C)(C)C2)c1
inactive: growth inhibition [1] 4.23% | growth inhibition [2] 0.02% | viability increase [3] -0.06% | viability [4] 95% | viability [5] 99.2% | inhibition [6] 0.5% | RAM network inhibition [7] 1.95%

COc1ccc(OC)c(C2C(C(=O)Nc3ccccc3OC)=C(C)Nc3nc(CCCO)nn32)c1 (configuration not stated)
inactive: growth inhibition [1] 4.07% | growth inhibition [2] -1.39% | viability increase [3] -2.08% | viability [4] 98.9% | viability [5] 96.8% | inhibition [6] 3.86% | RAM network inhibition [7] 4.26%

Cn1c(=O)c2nc(-c3ccc(Cl)cc3Cl)oc2c2ccccc21
inactive: growth inhibition [1] -12.5% | growth inhibition [2] -0.105% | viability increase [3] -3.1% | viability [4] 81.1% | viability [5] 77.6% | inhibition [6] 2.31% | RAM network inhibition [7] 3.74%

O=C(NCc1ccc(F)cc1)C1CCC(=O)N1CCc1ccccc1 (configuration not stated)
inactive: growth inhibition [1] -5.54% | growth inhibition [2] 7.93% | viability increase [3] -0.77% | viability [4] 96.4% | viability [5] 93.2% | inhibition [6] 0.22% | RAM network inhibition [7] -1.59%

CCOC(=O)C1=C(C)NC(=O)NC1c1c(O)ccc2ccccc12 (configuration not stated)
inactive: growth inhibition [1] -11.6% | growth inhibition [2] -12.7% | viability increase [3] -3.39% | viability [4] 97.6% | viability [5] 95.4% | inhibition [6] 0.77% | RAM network inhibition [7] 2.29%

COc1cccc(-c2nc(CS(=O)CC(=O)NCc3ccccc3)c(C)o2)c1 (configuration not stated)
inactive: growth inhibition [1] -9.55% | growth inhibition [2] -15.4% | viability increase [3] 1.16% | viability [4] 99.5% | viability [5] 96.2% | inhibition [6] 1.11% | RAM network inhibition [7] 4.44%

Cc1cc(N2CCC(N(C)C3CCCC3)CC2)nc2cc(O)ccc12
inactive: growth inhibition [1] -8.33% | growth inhibition [2] -9.98% | viability increase [3] -7.96% | viability [4] 53.9% | viability [5] 53.7% | inhibition [6] 2.4% | RAM network inhibition [7] 2.21%

COc1ccc(C(C#N)Nc2ccccc2OC)cc1 (configuration not stated)
inactive: growth inhibition [1] -7.99% | growth inhibition [2] -12.7% | viability increase [3] -2.75% | viability [4] 80.9% | viability [5] 96% | inhibition [6] 0.35% | RAM network inhibition [7] 2.51%

Clc1ccc(-c2nc(-c3ccccn3)no2)cc1Cl
inactive: growth inhibition [1] -4.08% | growth inhibition [2] 0.26% | viability increase [3] -4.17% | viability [4] 72.6% | viability [5] 67.7% | inhibition [6] 2.6% | RAM network inhibition [7] 3.88%

Nc1nc(N2CCOCC2)nc(N(c2ccccc2)c2ccccc2)n1
inactive: growth inhibition [1] -17.1% | growth inhibition [2] -9.3% | viability increase [3] -1.89% | viability [4] 107% | viability [5] 92.4% | inhibition [6] 1.93% | RAM network inhibition [7] 1.9%

CC1(C)CC(=O)c2c(Cc3ccccc3)n[nH]c2C1
inactive: growth inhibition [1] 0.375% | growth inhibition [2] -8.27% | viability increase [3] -1.7% | viability [4] 98.3% | viability [5] 90.5% | inhibition [6] 2.2% | RAM network inhibition [7] -0.11%

Cc1ccccc1-n1c(Cn2c(=O)sc3ccccc32)nnc1SCC(=O)NCC1CCCO1 (configuration not stated)
inactive: growth inhibition [1] -3.68% | growth inhibition [2] -12.2% | viability increase [3] 0% | viability [4] 100% | viability [5] 97.9% | inhibition [6] 0.82% | RAM network inhibition [7] 3.19%

Cc1onc(-c2ccccc2Cl)c1C(=O)NC1CCS(=O)(=O)C1 (configuration not stated)
inactive: growth inhibition [1] -10% | growth inhibition [2] 1.32% | viability increase [3] 1.32% | viability [4] 103% | viability [5] 106% | inhibition [6] 2.96% | RAM network inhibition [7] 3.02%

CCCNC(=O)C(Cc1ccccc1)NS(=O)(=O)c1ccc2c(c1)CCC(=O)N2 (configuration not stated)
inactive: growth inhibition [1] -5.35% | growth inhibition [2] -3.94% | viability increase [3] 0.26% | viability [4] 101% | viability [5] 102% | inhibition [6] 0.755% | RAM network inhibition [7] 1.71%

COc1cccc(-c2nc(CS(=O)(=O)CC(=O)NCc3ccccc3OC)c(C)o2)c1
inactive: growth inhibition [1] 5.72% | growth inhibition [2] 2.59% | viability increase [3] -1.62% | viability [4] 95.9% | viability [5] 89.1% | inhibition [6] 1.55% | RAM network inhibition [7] 3.2%

COc1ccc(OC)c(S(=O)(=O)NCCc2cn3ccsc3n2)c1
inactive: growth inhibition [1] -6.71% | growth inhibition [2] -11.5% | viability increase [3] -2.28% | viability [4] 105% | viability [5] 103% | inhibition [6] 3.81% | RAM network inhibition [7] 3.59%

COc1ccc(C(=O)Oc2ccc3c(c2)OCO3)cc1OC
inactive: growth inhibition [1] -6.54% | growth inhibition [2] -4.45% | viability increase [3] -0.06% | viability [4] 85.9% | viability [5] 100% | inhibition [6] 1.68% | RAM network inhibition [7] 3.32%

O=C(Nc1cccc(Br)c1)c1cc2ccccc2o1
inactive: growth inhibition [1] -5.65% | growth inhibition [2] -7.8% | viability increase [3] -5% | viability [4] 65.5% | viability [5] 64.3% | inhibition [6] 0.03% | RAM network inhibition [7] 3.48%

CCCc1n[nH]c2c1C(=O)C(C(=O)OC)C(C)(C)C2 (configuration not stated)
inactive: growth inhibition [1] -12.6% | growth inhibition [2] -12.8% | viability increase [3] -3.14% | viability [4] 95.9% | viability [5] 95.8% | inhibition [6] 1.14% | RAM network inhibition [7] 4.78%

O=C(CCn1c(=O)oc2ccccc21)NCCCN1CCCC1=O
inactive: growth inhibition [1] 4.51% | growth inhibition [2] 0.85% | viability increase [3] 1.26% | viability [4] 107% | viability [5] 98.5% | inhibition [6] 1.01% | RAM network inhibition [7] 0.46%

CCc1ccc(C2CC(=O)NC(SCC(=O)OC(C)C)=C2C#N)cc1 (configuration not stated)
inactive: growth inhibition [1] -13.8% | growth inhibition [2] -4.45% | viability increase [3] 0.08% | viability [4] 78.9% | viability [5] 79.5% | inhibition [6] 1.15% | RAM network inhibition [7] 2.6%

C=C(C)Cn1c(COc2ccccc2)nnc1SCC(=O)O
inactive: growth inhibition [1] -9.65% | growth inhibition [2] -7.02% | viability increase [3] -4.09% | viability [4] 89.7% | viability [5] 90.6% | inhibition [6] 0.3% | RAM network inhibition [7] 0.88%

COc1ccc(NC(=O)C2CCCN(S(=O)(=O)c3cccc4cccnc34)C2)c(OC)c1 (configuration not stated)
inactive: growth inhibition [1] -9.1% | growth inhibition [2] -2.73% | viability increase [3] -2.29% | viability [4] 70.4% | viability [5] 70.7% | inhibition [6] 1.19% | RAM network inhibition [7] 9.52%

O=C(Nc1sc2c(c1C(=O)O)CCCCC2)c1ccco1
inactive: growth inhibition [1] -3.7% | growth inhibition [2] -9.4% | viability increase [3] -1.32% | viability [4] 88.7% | viability [5] 78.5% | inhibition [6] -0.91% | RAM network inhibition [7] -1.46%

O=C(c1ccccc1F)N1CCN(S(=O)(=O)c2ccc3c(c2)OCCO3)CC1
inactive: growth inhibition [1] -6.31% | growth inhibition [2] 3.28% | viability increase [3] -5.24% | viability [4] 90.5% | viability [5] 91.3% | inhibition [6] 3.16% | RAM network inhibition [7] 2.93%

O=C1Nc2ccccc2C(O)(C(=O)NCc2ccc3c(c2)OCO3)N1c1ccccc1 (configuration not stated)
inactive: growth inhibition [1] -2.08% | growth inhibition [2] -15.5% | viability increase [3] -3.17% | viability [4] 91.7% | viability [5] 92.5% | inhibition [6] 0.54% | RAM network inhibition [7] 0.05%

Cc1ccnc(SCC(=O)O)n1
inactive: growth inhibition [1] -0.18% | growth inhibition [2] -10.8% | viability increase [3] -1.15% | viability [4] 101% | viability [5] 101% | inhibition [6] 1.29% | RAM network inhibition [7] 1.08%

O=C(CCN1CCN(c2ccccc2)CC1)Nc1ccc2c(c1)OCO2
inactive: growth inhibition [1] -5.71% | growth inhibition [2] 0.05% | viability increase [3] -4.06% | viability [4] 91.7% | viability [5] 92.4% | inhibition [6] 2.58% | RAM network inhibition [7] 1.28%

CC(C)OC(=O)c1nnc(Cc2ccc(F)cc2)o1
inactive: growth inhibition [1] 4.28% | growth inhibition [2] 8.2% | viability increase [3] 2.12% | viability [4] 113% | viability [5] 107% | inhibition [6] 0.82% | RAM network inhibition [7] 7.85%

CC1CCc2c(sc3ncnc(NCCN4CCOCC4)c23)C1 (configuration not stated)
inactive: growth inhibition [1] -7.6% | growth inhibition [2] -5.73% | viability increase [3] -6.47% | viability [4] 96.4% | viability [5] 95% | inhibition [6] 1.02% | RAM network inhibition [7] 5.28%

CCn1ncc(C2=NOC(C(=O)Nc3c(C)n(C)n(-c4ccccc4)c3=O)C2)c1C (configuration not stated)
inactive: growth inhibition [1] -7.05% | growth inhibition [2] 5.18% | viability increase [3] 0.26% | viability [4] 96.1% | viability [5] 95.8% | inhibition [6] 0.855% | RAM network inhibition [7] 2.78%

CC(C)COC(=O)c1ccc(NC(=O)C2C3CCC(C3)C2C(=O)O)cc1 (configuration not stated)
inactive: growth inhibition [1] -7.04% | growth inhibition [2] -5.98% | viability increase [3] 0.09% | viability [4] 87.4% | viability [5] 90% | inhibition [6] 0.68% | RAM network inhibition [7] 0.37%

CC(=O)Nc1cccc(N(C)C)c1
inactive: growth inhibition [1] 3.45% | growth inhibition [2] 5.4% | viability increase [3] -0.76% | viability [4] 96.1% | viability [5] 105% | inhibition [6] 1.44% | RAM network inhibition [7] 1.55%

CC(=O)NC(CCS(C)(=O)=O)C(=O)Nc1cccc(Cl)c1Cl (configuration not stated)
inactive: growth inhibition [1] -2.35% | growth inhibition [2] -13.9% | viability increase [3] -4.63% | viability [4] 101% | viability [5] 97% | inhibition [6] 2.29% | RAM network inhibition [7] -0.83%

Cc1ccc(-n2c3c(cc(C(=O)N4CCN(C)CC4)c2=O)C(=O)CC(C)(C)C3)cc1
inactive: growth inhibition [1] -21.9% | growth inhibition [2] -9.49% | viability increase [3] 0.41% | viability [4] 101% | viability [5] 96.6% | inhibition [6] 1.48% | RAM network inhibition [7] 2.1%

O=C(CCCOc1ccccc1)Nc1cccc(C(=O)O)c1
inactive: growth inhibition [1] -0.54% | growth inhibition [2] 3.65% | viability increase [3] 0.34% | viability [4] 96% | viability [5] 98.6% | inhibition [6] 2.61% | RAM network inhibition [7] 2.71%
